Experimental data from paper PMC7547215 (Proceedings of the National Academy of Sciences of the …, 2020).
Read-outs that look alike come from different tables or passages of the source. One block for each compound: values may come before it.

Experiments:
porcine RNase L [1] = target: T1, porcine RNase L (Sus scrofa, UniProt A5H025); assay: Fluorescence-based RNase L endoribonuclease cleavage assay; type: biochemical
T1 sequence (A5H025 1-743): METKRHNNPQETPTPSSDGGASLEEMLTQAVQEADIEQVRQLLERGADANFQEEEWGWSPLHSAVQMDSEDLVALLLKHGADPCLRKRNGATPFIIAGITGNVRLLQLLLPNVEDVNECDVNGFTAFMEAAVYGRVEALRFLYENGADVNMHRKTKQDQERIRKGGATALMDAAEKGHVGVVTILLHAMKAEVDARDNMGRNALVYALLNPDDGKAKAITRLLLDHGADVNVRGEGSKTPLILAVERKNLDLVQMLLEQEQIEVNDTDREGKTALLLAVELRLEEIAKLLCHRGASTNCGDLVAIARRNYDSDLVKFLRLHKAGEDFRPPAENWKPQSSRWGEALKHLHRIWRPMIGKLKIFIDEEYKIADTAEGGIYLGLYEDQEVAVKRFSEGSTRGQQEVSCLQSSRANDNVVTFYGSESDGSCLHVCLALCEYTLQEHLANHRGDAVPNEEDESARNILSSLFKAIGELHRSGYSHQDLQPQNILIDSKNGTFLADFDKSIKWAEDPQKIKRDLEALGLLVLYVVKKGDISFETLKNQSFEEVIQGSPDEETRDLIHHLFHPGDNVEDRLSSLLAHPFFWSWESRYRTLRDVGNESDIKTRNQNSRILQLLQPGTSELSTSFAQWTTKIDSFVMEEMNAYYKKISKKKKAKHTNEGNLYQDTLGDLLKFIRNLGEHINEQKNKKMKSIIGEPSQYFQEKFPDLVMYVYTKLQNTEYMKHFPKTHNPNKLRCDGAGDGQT

murine IRE1 = murine IRE1 (Mus musculus, UniProt Q9EQY0); assay: Fluorescence-based IRE1 endoribonuclease cleavage assay; type: biochemical
murine IRE1, sequence (Q9EQY0 21-977): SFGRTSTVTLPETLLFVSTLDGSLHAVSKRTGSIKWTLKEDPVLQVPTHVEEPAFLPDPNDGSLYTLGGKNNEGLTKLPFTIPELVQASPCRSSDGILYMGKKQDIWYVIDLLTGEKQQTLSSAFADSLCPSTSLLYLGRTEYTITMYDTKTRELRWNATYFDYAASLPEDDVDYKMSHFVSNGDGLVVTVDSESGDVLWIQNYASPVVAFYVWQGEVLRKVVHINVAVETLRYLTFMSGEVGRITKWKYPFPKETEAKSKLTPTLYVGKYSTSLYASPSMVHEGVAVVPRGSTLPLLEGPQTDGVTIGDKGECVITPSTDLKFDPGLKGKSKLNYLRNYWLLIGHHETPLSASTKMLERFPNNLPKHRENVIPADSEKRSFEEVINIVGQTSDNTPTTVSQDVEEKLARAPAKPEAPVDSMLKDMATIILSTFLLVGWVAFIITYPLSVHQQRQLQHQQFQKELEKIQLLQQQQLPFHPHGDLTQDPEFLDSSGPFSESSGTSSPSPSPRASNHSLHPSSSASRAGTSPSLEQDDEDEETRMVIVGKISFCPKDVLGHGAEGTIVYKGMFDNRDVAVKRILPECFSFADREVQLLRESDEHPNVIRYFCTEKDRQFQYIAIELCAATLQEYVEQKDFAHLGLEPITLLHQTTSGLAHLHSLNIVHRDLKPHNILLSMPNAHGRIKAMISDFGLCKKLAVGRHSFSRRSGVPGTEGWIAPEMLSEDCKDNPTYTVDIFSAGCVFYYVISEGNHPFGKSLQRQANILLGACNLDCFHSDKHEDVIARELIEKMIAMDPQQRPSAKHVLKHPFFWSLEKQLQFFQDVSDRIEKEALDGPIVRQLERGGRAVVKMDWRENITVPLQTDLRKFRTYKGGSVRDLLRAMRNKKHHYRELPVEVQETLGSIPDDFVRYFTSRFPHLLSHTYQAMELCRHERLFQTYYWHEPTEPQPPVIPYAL

porcine RNase L H680N = assay: Differential scanning fluorimetry; type: binding
A549 cells = assay: Cell survival; type: cell-based, human; settings: up to 25 μM (SU 3 to 25 μM), over 30 h
Method in brief: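 Human A549 cells cultured with test compound across a concentration series. Dye-labelled cells imaged in real time, and percent survival calculated. Mean ± SD of three survival profiles.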

[2] = test system: casein kinase IIalpha (CK2α); settings: cited from earlier work
porcine RNase L [3] = target: T1, porcine RNase L; assay: BODIPY-ATP fluorescence polarization binding/competition assay
Human CK2a = Human CK2a (Homo sapiens, UniProt P68400); assay: In vitro inhibition of CK2α kinase activity; type: biochemical
Human CK2a, sequence (P68400 whole entry): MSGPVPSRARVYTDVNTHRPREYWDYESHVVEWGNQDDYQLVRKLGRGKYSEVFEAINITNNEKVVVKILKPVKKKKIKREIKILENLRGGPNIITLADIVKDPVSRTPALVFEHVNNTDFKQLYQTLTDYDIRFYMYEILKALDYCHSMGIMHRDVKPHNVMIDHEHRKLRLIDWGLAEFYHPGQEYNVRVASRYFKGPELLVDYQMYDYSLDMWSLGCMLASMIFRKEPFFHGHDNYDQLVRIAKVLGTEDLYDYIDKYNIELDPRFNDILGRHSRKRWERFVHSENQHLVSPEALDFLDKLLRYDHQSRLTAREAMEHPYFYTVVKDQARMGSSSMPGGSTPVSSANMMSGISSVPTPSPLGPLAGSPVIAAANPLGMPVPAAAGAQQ

[4] = target: T2, RNase L in human A549 cells (Homo sapiens, UniProt Q05823); assay: rRNA cleavage after pIC transfection in A549 cells; type: cell-based
T2 sequence (Q05823 1-741): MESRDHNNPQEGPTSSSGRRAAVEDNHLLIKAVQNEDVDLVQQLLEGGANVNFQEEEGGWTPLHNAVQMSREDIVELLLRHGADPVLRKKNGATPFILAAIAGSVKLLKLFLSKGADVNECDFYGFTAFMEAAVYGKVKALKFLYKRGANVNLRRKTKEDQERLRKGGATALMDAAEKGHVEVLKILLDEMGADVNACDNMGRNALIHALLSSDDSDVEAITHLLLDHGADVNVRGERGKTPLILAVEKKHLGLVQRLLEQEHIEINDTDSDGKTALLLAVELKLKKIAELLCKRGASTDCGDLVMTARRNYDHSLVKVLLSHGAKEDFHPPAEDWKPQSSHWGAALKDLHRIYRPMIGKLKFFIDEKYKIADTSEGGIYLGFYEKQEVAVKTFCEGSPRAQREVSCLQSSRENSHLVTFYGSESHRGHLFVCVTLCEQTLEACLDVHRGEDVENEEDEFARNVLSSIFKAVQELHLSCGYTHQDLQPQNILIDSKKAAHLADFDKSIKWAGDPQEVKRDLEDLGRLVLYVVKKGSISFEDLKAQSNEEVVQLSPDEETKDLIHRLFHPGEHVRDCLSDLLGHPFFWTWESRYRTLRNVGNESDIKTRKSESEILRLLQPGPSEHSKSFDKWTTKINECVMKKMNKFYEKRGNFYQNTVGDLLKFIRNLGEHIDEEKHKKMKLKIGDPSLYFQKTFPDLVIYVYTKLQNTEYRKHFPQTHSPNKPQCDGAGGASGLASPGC

glycogen phosphorylase b = settings: read-out: IC50, glycogen phosphorylase b; cited from earlier work
RNase L [5] = settings: cited from earlier work
RNase L [6] = settings: read-out: IC50, ribonuclease activity of RNase L in vitro; cited from earlier work

Effect on RNase L ribonuclease activity (porcine RNase L [1]; Fig. 2): ineffective at complete inhibition | Effect on IRE1 ribonuclease activity (murine IRE1; Fig. 2): ineffective at complete inhibition
Structure (SMILES): Nc1ccc2ccc3c(N)ccc4ccc1c2c43 [1,6-diaminopyrene]

Thermal stabilization of purified RNase L by ligand on its own (porcine RNase L H680N): pronounced stabilization | ΔTm of RNase L (porcine RNase L H680N; named ligand(s) vs RNase L alone, SI Fig. S7, listed as ATP/MgCl2): 6 ± 0.2 °C
Structure (SMILES): Nc1ncnc2c1ncn2[C@@H]1O[C@H](COP(=O)(O)OP(=O)(O)OP(=O)(O)O)[C@@H](O)[C@H]1O [ATP]

Structure (SMILES): O=c1oc2c(O)c(O)cc3c(=O)oc4c(O)c(O)cc1c4c23 [EA, ellagic acid]
IC50 (porcine RNase L [1]; IC50, RNase L ribonuclease activity, 10-point dose–response, commercially sourced fresh powder, Fig. 1C, mean ± SEM of four curves): 73.5 ± 0.2 nM | IC50 (murine IRE1): 270.6 ± 0.1 nM | Cytotoxicity (A549 cells): not cytotoxic | Potency of casein kinase II inhibition [2]: 20 nM | IC50 ([2]; read-out: IC50, casein kinase IIalpha (CK2α)): 40 nM | Competitive displacement of BODIPY-ATP from RNase L (porcine RNase L [3]): neither EA nor VAL could competitively displace | IC50 (Human CK2a): 419 nM | Decrease in potency in cells relative to in vitro against porcine RNase L ([4]; A549 and L929 cell lines): ~1,000 fold | pIC-induced RNA cleavage pattern ([4]; A549 cells, 3 h preincubation, 12 ng/mL pIC for 2 h): progressively reduced in a concentration-dependent manner | IC50 (glycogen phosphorylase b): 3200 nM

Structure (SMILES): CCN(CC)CCNC(=O)c1c(C)[nH]c(/C=C2\C(=O)Nc3ccc(F)cc32)c1C [sunitinib]
Concentration required for the repression of RNase L cleavage activity (RNase L [5]; in cells): ~5 µM | IC50 (RNase L [5]; read-out: IC50, antiviral function of RNase L in cells): 1000 nM | IC50 (RNase L [6]): 1400 nM | Cytotoxicity (A549 cells): considerable cytotoxicity
